Data as given in ChEMBL document CHEMBL4373711, “Development of 3,5-Dinitrophenyl-Containing 1,2,4-Triazoles and Their Trifluoromethyl Analogues as Highly Efficient Antitubercular Agents Inhibiting Decaprenylphosphoryl-β-d-ribofuranose 2'-Oxidase” (J Med Chem, 2019).
Converted amounts (≈) assume the structure as drawn. The source made the active and inactive calls. No cut-off for these calls is given here.

Assays:
[1] = tested on: Mycobacterium tuberculosis; assay: Antimycobacterial activity against Mycobacterium tuberculosis H37Rv CNCTC My 331/88 after 14 days; type: functional; conditions: H37Rv CNCTC My 331/88, 336 h
In short: (§1)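 M. tuberculosis strains (H37Rv and clinical MDR/XDR isolates) tested by microdilution in Šula's semisynthetic medium. Compounds were dissolved in DMSO and tested at 32 to 0.03 µM in twofold steps. Inoculum was a 1.0 McFarland suspension diluted 10-3. Plates were incubated at 37 °C and read at 14 and 21 days.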

[2] = tested on: Mycobacterium tuberculosis; assay: Antimycobacterial activity against Mycobacterium tuberculosis H37Rv CNCTC My 331/88 after 21 days; type: functional; conditions: H37Rv CNCTC My 331/88, 504 h; in short: as §1
Mycobacterium avium [3] = assay: Antimycobacterial activity against Mycobacterium avium CNCTC My 330/88 after 14 days; type: functional; conditions: CNCTC My 330/88, 336 h
In short: (§2)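 M. avium was tested by microdilution in Šula's semisynthetic medium, with compounds dissolved in DMSO and serially diluted from 1000 down to 1. Inoculum was a 1.0 McFarland suspension diluted 10-5. Plates were incubated at 37 °C and read at 14 and 21 days. […] Isoniazid and rifampicin served as standards.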

Mycobacterium avium [4] = assay: Antimycobacterial activity against Mycobacterium avium CNCTC My 330/88 after 21 days; type: functional; conditions: CNCTC My 330/88, 504 h; in short: as §2
Mycobacterium kansasii [5] = assay: Antimycobacterial activity against Mycobacterium kansasii CNCTC My 235/80 after 7 days; type: functional; conditions: CNCTC My 235/80, 168 h
In short: (§3)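 Microdilution in Šula's semisynthetic medium; compounds in DMSO at 32–0.03 µM. Inoculum from 1.0 McFarland suspension diluted 10-4. […] Isoniazid and rifampicin as reference drugs.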

Mycobacterium kansasii [6] = assay: Antimycobacterial activity against Mycobacterium kansasii CNCTC My 235/80 after 14 days; type: functional; conditions: CNCTC My 235/80, 336 h; in short: as §3
Mycobacterium kansasii [7] = assay: Antimycobacterial activity against Mycobacterium kansasii CNCTC My 235/80 after 21 days; type: functional; conditions: CNCTC My 235/80, 504 h; in short: as §3
Mycobacterium kansasii [8] = assay: Antimycobacterial activity against Mycobacterium kansasii 6509/96 after 7 days; type: functional; conditions: 6509/96, 168 h; in short: as §3
Mycobacterium kansasii [9] = assay: Antimycobacterial activity against Mycobacterium kansasii 6509/96 after 14 days; type: functional; conditions: 6509/96, 336 h; in short: as §3
Mycobacterium kansasii [10] = assay: Antimycobacterial activity against Mycobacterium kansasii 6509/96 after 21 days; type: functional; conditions: 6509/96, 504 h; in short: as §3
[11] = tested on: Mycobacterium tuberculosis; assay: Antimycobacterial activity against XDR Mycobacterium tuberculosis Praha 131 after 14 days; type: functional; conditions: Praha 131, 336 h; in short: as §1
[12] = tested on: Mycobacterium tuberculosis; assay: Antimycobacterial activity against XDR Mycobacterium tuberculosis Praha 131 after 21 days; type: functional; conditions: Praha 131, 504 h; in short: as §1
Staphylococcus aureus [13] = assay: Antibacterial activity against Staphylococcus aureus subsp. aureus ATCC 29213 CCM 4223 at highest concentration measured after 24 to 48 hrs by alamar blue dye based broth microdilution assay; type: functional, organism-based
Staphylococcus aureus [14] = assay: Antibacterial activity against methicillin-resistant Staphylococcus aureus subsp. aureus ATCC 43300 CCM 4750 at highest concentration measured after 24 to 48 hrs by alamar blue dye based broth microdilution assay; type: functional, organism-based
[15] = tested on: Staphylococcus epidermidis; assay: Antibacterial activity against Staphylococcus epidermidis at highest concentration measured after 24 to 48 hrs by alamar blue dye based broth microdilution assay; type: functional, organism-based
Enterococcus faecalis = assay: Antibacterial activity against Enterococcus faecalis ATCC 29212 CCM 4224 at highest concentration measured after 24 to 48 hrs by alamar blue dye based broth microdilution assay; type: functional, organism-based
Escherichia coli = assay: Antibacterial activity against Escherichia coli ATCC 25922 CCM 3954 at highest concentration measured after 24 to 48 hrs by alamar blue dye based broth microdilution assay; type: functional, organism-based
Klebsiella pneumoniae = assay: Antibacterial activity against Klebsiella pneumoniae at highest concentration measured after 24 to 48 hrs by alamar blue dye based broth microdilution assay; type: functional, organism-based
Serratia marcescens = assay: Antibacterial activity against Serratia marcescens at highest concentration measured after 24 to 48 hrs by alamar blue dye based broth microdilution assay; type: functional, organism-based
Pseudomonas aeruginosa = assay: Antibacterial activity against Pseudomonas aeruginosa ATCC 27853 CCM 3955 at highest concentration measured after 24 to 48 hrs by alamar blue dye based broth microdilution assay; type: functional, organism-based
Candida albicans = assay: Antifungal activity against Candida albicans ATCC 24433 CCM 8320 at highest concentration measured after 24 to 48 hrs by alamar blue dye based broth microdilution assay; type: functional, organism-based
Pichia kudriavzevii = assay: Antifungal activity against Candida krusei ATCC 6258 CCM8271 at highest concentration measured after 24 to 48 hrs by alamar blue dye based broth microdilution assay; type: functional, organism-based
Candida parapsilosis = assay: Antifungal activity against Candida parapsilosis ATCC 22019 CCM 8260 at highest concentration measured after 24 to 48 hrs by alamar blue dye based broth microdilution assay; type: functional, organism-based
Candida tropicalis = assay: Antifungal activity against Candida tropicalis ATCC 750 CCM 8264 at highest concentration measured after 24 to 48 hrs by alamar blue dye based broth microdilution assay; type: functional, organism-based
Aspergillus fumigatus = assay: Antifungal activity against Aspergillus fumigatus ATCC 204305 at highest concentration measured after 24 to 48 hrs by alamar blue dye based broth microdilution assay; type: functional, organism-based
Aspergillus flavus = assay: Antifungal activity against Aspergillus flavus CCM 8363 at highest concentration measured after 24 to 48 hrs by alamar blue dye based broth microdilution assay; type: functional, organism-based
Lichtheimia corymbifera = assay: Antifungal activity against Lichtheimia corymbifera CCM 8077 at highest concentration measured after 24 to 48 hrs by alamar blue dye based broth microdilution assay; type: functional, organism-based
[16] = tested on: Trichophyton interdigitale; assay: Antifungal activity against Trichophyton interdigitale ATCC 9533 CCM 8377 at highest concentration measured after 72 to 120 hrs by alamar blue dye based broth microdilution assay; type: functional
HepG2 = assay: Cytotoxicity against human HepG2 cells assessed as reduction in cell viability after 48 hrs by CellTiter 96 aqueous one solution assay; type: cell-based; conditions: HepG2, 48 h
[17] = Cytotoxicity against human HepG2 cells assessed as cell viability at 30 uM after 48 hrs by CellTiter 96 aqueous one solution assay relative to control; type: cell-based; conditions: read-out: Activity
In short: (§4)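 HepG2 (DMEM, 10% FBS, 1 mM pyruvate) or A431 (DMEM, 10% FBS) seeded 10,000 cells/well, 24 h at 37 °C, 5% CO2, then 30 µM compound for 48 h. MTS reagent 60 min, absorbance 490 nm, background subtracted; 0.1% DMSO vehicle = 100%, 10% SDS = 0% viability.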

A-431 = assay: Cytotoxicity against human A431 cells assessed as reduction in cell viability after 48 hrs by CellTiter 96 aqueous one solution assay; type: cell-based; conditions: A-431, 48 h
[18] = Cytotoxicity against human A431 cells assessed as cell viability at 30 uM after 48 hrs by CellTiter 96 aqueous one solution assay relative to control; type: cell-based, A-431; conditions: read-out: Activity; in short: as §4
[19] = Genotoxicity in Salmonella typhimurium TA100 at 30 uM in presence of rat liver S9 fraction by Ames test; type: toxicity, subcellular; conditions: salmonella enterica subsp. enterica serovar typhimurium, s9, 30 µM
In short: (§5)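 Microplate fluctuation Ames reverse-mutation test following kit instructions; TA98 detects frameshift and TA100 base-exchange mutations. Compound at 30 µM final with Aroclor-1254-induced rat liver S9 plus cofactors.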

[20] = Genotoxicity in Salmonella typhimurium TA98 at 30 uM in presence of rat liver S9 fraction by Ames test; type: toxicity, subcellular; conditions: salmonella enterica subsp. enterica serovar typhimurium, s9, 30 µM; in short: as §5

Row | Compound | MIC99 [1] | MIC99 [2] | MIC99 (Mycobacterium avium [3]) | MIC99 (Mycobacterium avium [4]) | MIC99 (Mycobacterium kansasii [5]) | MIC99 (Mycobacterium kansasii [6]) | MIC99 (Mycobacterium kansasii [7]) | MIC99 (Mycobacterium kansasii [8]) | MIC99 (Mycobacterium kansasii [9]) | MIC99 (Mycobacterium kansasii [10]) | MIC99 [11] | MIC99 [12] | Activity (Staphylococcus aureus [13]) | Activity (Staphylococcus aureus [14]) | Activity [15] | Activity (Enterococcus faecalis) | Activity (Escherichia coli) | Activity (Klebsiella pneumoniae) | Activity (Serratia marcescens) | Activity (Pseudomonas aeruginosa) | further results
1 | O=[N+]([O-])c1cc(-c2nnc(SCc3ccc(Cl)c(Cl)c3)n2Cc2ccccc2)cc([N+](=O)[O-])c1 | 0.25 µM (≈ 0.129 µg/mL) | 0.25 µM (≈ 0.129 µg/mL) | 62 µM (≈ 32 µg/mL) | 62 µM (≈ 32 µg/mL) | 0.25 µM (≈ 0.129 µg/mL) | 0.25 µM (≈ 0.129 µg/mL) | 0.25 µM (≈ 0.129 µg/mL) | 0.06 µM (≈ 0.031 µg/mL) | 0.125 µM (≈ 0.0645 µg/mL) | 0.125 µM (≈ 0.0645 µg/mL) | 0.125 µM (≈ 0.0645 µg/mL) | 0.25 µM (≈ 0.129 µg/mL) | inactive | inactive | inactive | inactive | inactive | inactive | inactive | inactive | Activity (Candida albicans): inactive; Activity (Pichia kudriavzevii): inactive; Activity (Candida parapsilosis): inactive; Activity (Candida tropicalis): inactive; Activity (Aspergillus fumigatus): inactive; Activity (Aspergillus flavus): inactive; Activity (Lichtheimia corymbifera): inactive; Activity [16]: inactive; IC50 (HepG2): > 30 µM; viability at 48 h, 30 µM [17]: 103%; IC50 (A-431): > 30 µM; viability at 48 h, 30 µM [18]: 97%; Activity [19]: Non-Toxic; Activity [20]: Toxic
2 | Cn1c(SCc2ccccc2)nnc1-c1cc([N+](=O)[O-])cc([N+](=O)[O-])c1 | 0.03 µM (≈ 0.0111 µg/mL) | 0.03 µM (≈ 0.0111 µg/mL) | 16 µM (≈ 5.94 µg/mL) | 16 µM (≈ 5.94 µg/mL) | 0.25 µM (≈ 0.0928 µg/mL) | 0.25 µM (≈ 0.0928 µg/mL) | 0.25 µM (≈ 0.0928 µg/mL) | 0.06 µM (≈ 0.0223 µg/mL) | 0.125 µM (≈ 0.0464 µg/mL) | 0.25 µM (≈ 0.0928 µg/mL) | 0.03 µM (≈ 0.0111 µg/mL) | 0.03 µM (≈ 0.0111 µg/mL) | inactive | inactive | inactive | inactive | inactive | inactive | inactive | inactive | Activity (Candida albicans): inactive; Activity (Pichia kudriavzevii): inactive; Activity (Candida parapsilosis): inactive; Activity (Candida tropicalis): inactive; Activity (Aspergillus fumigatus): inactive; Activity (Aspergillus flavus): inactive; Activity (Lichtheimia corymbifera): inactive; Activity [16]: inactive; IC50 (HepG2): > 30 µM; viability at 48 h, 30 µM [17]: 161%; IC50 (A-431): > 30 µM; viability at 48 h, 30 µM [18]: 108%
3 | O=[N+]([O-])c1cc(-c2nnc(SCc3ccc(Br)cc3)n2Cc2ccccc2)cc([N+](=O)[O-])c1 | 0.125 µM (≈ 0.0658 µg/mL) | 0.25 µM (≈ 0.132 µg/mL) | 62 µM (≈ 32.6 µg/mL) | 62 µM (≈ 32.6 µg/mL) | 0.125 µM (≈ 0.0658 µg/mL) | 0.25 µM (≈ 0.132 µg/mL) | 0.25 µM (≈ 0.132 µg/mL) | 0.125 µM (≈ 0.0658 µg/mL) | 0.125 µM (≈ 0.0658 µg/mL) | 0.25 µM (≈ 0.132 µg/mL) | 0.125 µM (≈ 0.0658 µg/mL) | 0.25 µM (≈ 0.132 µg/mL) | inactive | inactive | inactive | inactive | inactive | inactive | inactive | inactive | Activity (Candida albicans): inactive; Activity (Pichia kudriavzevii): inactive; Activity (Candida parapsilosis): inactive; Activity (Candida tropicalis): inactive; Activity (Aspergillus fumigatus): inactive; Activity (Aspergillus flavus): inactive; Activity (Lichtheimia corymbifera): inactive; Activity [16]: inactive; IC50 (HepG2): > 30 µM; viability at 48 h, 30 µM [17]: 104%; IC50 (A-431): > 30 µM; viability at 48 h, 30 µM [18]: 110%
4 | O=[N+]([O-])c1cc(-c2nnc(SCc3ccc(Cl)cc3)n2Cc2ccccc2)cc([N+](=O)[O-])c1 | 0.125 µM (≈ 0.0602 µg/mL) | 0.25 µM (≈ 0.12 µg/mL) | 62 µM (≈ 29.9 µg/mL) | 62 µM (≈ 29.9 µg/mL) | 0.125 µM (≈ 0.0602 µg/mL) | 0.25 µM (≈ 0.12 µg/mL) | 0.5 µM (≈ 0.241 µg/mL) | 0.06 µM (≈ 0.0289 µg/mL) | 0.125 µM (≈ 0.0602 µg/mL) | 0.125 µM (≈ 0.0602 µg/mL) | 0.125 µM (≈ 0.0602 µg/mL) | 0.25 µM (≈ 0.12 µg/mL) | inactive | inactive | inactive | inactive | inactive | inactive | inactive | inactive | Activity (Candida albicans): inactive; Activity (Pichia kudriavzevii): inactive; Activity (Candida parapsilosis): inactive; Activity (Candida tropicalis): inactive; Activity (Aspergillus fumigatus): inactive; Activity (Aspergillus flavus): inactive; Activity (Lichtheimia corymbifera): inactive; Activity [16]: inactive; IC50 (HepG2): > 30 µM; viability at 48 h, 30 µM [17]: 105%; IC50 (A-431): > 30 µM; viability at 48 h, 30 µM [18]: 95%; Activity [19]: Non-Toxic; Activity [20]: Toxic
